The subject of one data set is LN-229 cells. Nature of the data set: MitoSOX flow cytometry of mitochondrial ROS, LN-229. Particulars: cytochrome c reductase inhibitor as control. The data set is classed as cell-based, human. An outline of the steps:
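Cells trypsinised, washed and suspended in HBSS at 1 × 10^6 cells/mL, then exposed to test compound (0.2 or 1 mM) in HBSS for 2 h. Stained with 5 μM MitoSOX for 20 min at 37 °C and read by flow cytometry in the red channel. Antimycin A served as the ROS-promoting control. Mean channel fluorescence ± SEM, n = 3; two-way ANOVA with Bonferroni post-test vs untreated.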

A further data set has as its system melanoma cells. Particulars: ref Le Gal et al., 2015; cited from earlier work.
The test system of another data set is V79 lung fibroblasts. Particulars: ref Grosicka-Maciąg et al., 2011; cited from earlier work.
The next data set relates to trypsin. Particulars: previous HPLC conditions; ref Akhmadishina et al., 2018; cited from earlier work.

`CCCCCC[C@H]1C(=O)O[C@H](C)[C@H](NC(=O)c2cccc(NC=O)c2O)C(=O)O[C@@H](C)[C@@H]1OC(=O)CC(C)C` [antimycin A]: the “effect on mitochondrial ROS (MitoSOX)” value in the data set on LN-229 cells is “lack of ROS-promoting effect”.
Take `Cc1c(C)c2c(c(C)c1O)CCC(C)(C(=O)O)O2` (centres unmarked) [Trolox]: the “elevation of GSH/GSSG ratio” value in the data set on melanoma cells is reported as “ca. 2.5 times”.
On to `CC(=O)N[C@@H](CS)C(=O)O` [N-acetylcysteine (NAC), N-acetylcysteine], for which the “elevation of GSH/GSSG ratio” value in the data set on melanoma cells was about 3.8 times. In the data set with V79 lung fibroblasts, the “increase of both GSH and GSSG levels” value is given as “up to 2 times”.
Turning to YRFK-NH2, the “half-time of cleavage by trypsin” value in the data set with trypsin is given as 6 h.

These data come from paper PMC9804109 (Current Research in Pharmacology and Drug Discovery, 2022).
